Reference: ChEMBL document CHEMBL4196218, “Synthesis and in Vitro Bioactivity of Polyunsaturated Fatty Acid Conjugates of Combretastatin A-4” (J Nat Prod, 2018)
The source made the active and inactive calls. No cut-off for these calls is given here.

Key:
MCF7 [1] = assay: Cytotoxicity against human MCF7 cells after 72 hrs by MTS/PMS assay; format: functional, cell-based; conditions: for IC50: MCF7, 72 h
Summary of the method: (§1)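 MCF-7 cells grown in DMEM with 10% heat-inactivated FBS, penicillin, streptomycin, L-glutamine and MEM NEAA at 37 °C, 5% CO2. Seeded at 5000 cells/well. After 24 h, given fresh medium plus compound (DMSO stock diluted in DPBS; final 0–10 μM) for 72 h. Then serum-free medium with MTS/PMS for 1 h at 37 °C. A490 read, viability as % of untreated cells. IC50 read graphically. Six replicates, three independent experiments.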

Bos taurus [2] = species on record: Bos taurus; assay: Inhibition of bovine tubulin polymerization at 1 uM measured every 30 secs for 2 hrs by turbidity method
Summary of the method: (§2)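 Kit-based turbidity assay with tubulin at 26.7 μM (2.94 mg/mL) in G-PB buffer (polymerization buffer, GTP, glycerol), assembled on ice. Compound stocks in DMSO diluted in water to give 1 or 10 μM. A350 read every 30 s for 2 h at 37 °C. Nocodazole and DMSO (1.43% or 0.14% v/v) as controls. Duplicate assays. Area under curve compared by one-way ANOVA with Bonferroni post-test.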

Bos taurus [3] = species on record: Bos taurus; assay: Inhibition of bovine tubulin polymerization assessed as lag time for tubulin polymerization at 1 uM measured every 30 secs for 2 hrs by turbidity method; summary of the method: as §2
Bos taurus [4] = species on record: Bos taurus; assay: Inhibition of bovine tubulin polymerization at 10 uM measured every 30 secs for 2 hrs by turbidity method; summary of the method: as §2
MCF7 [5] = assay: Cytotoxicity against human MCF7 cells assessed as cell viability at 5 to 10 uM after 72 hrs by MTS/PMS assay relative to control; format: functional; summary of the method: as §1

inhibition (Bos taurus [2])	TIME (Bos taurus [3])	inhibition (Bos taurus [4])	SMILES	Activity (MCF7 [1])	IC50 (MCF7 [1])	Activity (MCF7 [5])
Active	0.25 to 0.333 h	inactive	CCCCC/C=C\C/C=C\C/C=C\C/C=C\CCCC(=O)Oc1cc(/C=C\c2cc(OC)c(OC)c(OC)c2)ccc1OC	Dose-dependent effect	700 nM	–
Active	0.25 to 0.333 h	inactive	CCCCC/C=C\C/C=C\CCCCCCCC(=O)Oc1cc(/C=C\c2cc(OC)c(OC)c(OC)c2)ccc1OC	–	> 10000 nM	65 - 75%
Active	0.25 to 0.333 h	inactive	CC/C=C\C/C=C\C/C=C\CCCCCCCC(=O)Oc1cc(/C=C\c2cc(OC)c(OC)c(OC)c2)ccc1OC	–	> 10000 nM	65 - 75%

SMILES	inhibition (Bos taurus [2])	TIME (Bos taurus [3])	inhibition (Bos taurus [4])	Activity (MCF7 [1])	IC50 (MCF7 [1])	Activity (MCF7 [5])
COc1ccc(/C=C\c2cc(OC)c(OC)c(OC)c2)cc1O [COMBRETASTATIN A4]	Active	–	–	–	200 nM	–
